In ChEMBL document CHEMBL4834426, “Antimalarial Benzimidazole Derivatives Incorporating Phenolic Mannich Base Side Chains Inhibit Microtubule and Hemozoin Formation: Structure-Activity Relationship and In Vivo Oral Efficacy Studies” (J Med Chem, 2021):
pIC50: −log10 of the molar value. In brackets after ≈: the same amount, converted by molar mass.

What was measured:
[1] = Kinetic solubility of the compound in pH 6.5 incubated for 24 hrs by HPLC-DAD analysis; format: physicochemical; conditions: buffer, read-out: Kinetic_solubility
Procedure, shortened: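 Miniaturized shake-flask method. 10 mM DMSO stock dried down, phosphate buffer pH 6.5 added, shaken 24 h at 25 °C. Centrifuged 3500g for 15 min; supernatant analyzed by HPLC-DAD against 10−220 μM DMSO calibration curve. Reserpine, hydrocortisone and MMV390048 as controls.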

Plasmodium falciparum [2] = experiment: Antiplasmodial activity against […] Plasmodium falciparum NF54 early gametocytes transfected with GFP-Luc […] incubated for 48 hrs by microscopy based luciferase reporter gene assay relative to control; format: functional, organism-based; conditions: NF54, 48 h
Procedure, shortened: (§1)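 Transgenic NF54-Pfs16-GFP-Luc gametocytes, read by luciferase reporter. Early assays were set up on day 5 (50% stage II/50% stage III) and late assays on day 10 (40% stage IV/60% stage V). Luciferin was added to lysates at room temperature and bioluminescence read. Methylene blue (5 μM) was the reference. Single-point screens at 1 and 5 μM used n=1 in technical triplicate. IC₅₀ came from a normalized nonlinear fit, n≥3 in triplicate.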

Plasmodium falciparum [3] = experiment: Antimalarial activity against asexual blood stage drug-sensitive Plasmodium falciparum NF54 infected in erythrocytes assessed as reduction in parasitemia incubated up to 72 hrs by [3H]hypoxanthine incorporation assay; format: functional, organism-based
Procedure, shortened: (§2)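 [³H]-Hypoxanthine incorporation assay (modified) on asexual blood-stage P. falciparum in vitro. IC₅₀ values are means of ≥2 independent experiments.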

Plasmodium falciparum [4] = experiment: Antiplasmodial activity against […] Plasmodium falciparum NF54 late gametocytes transfected with GFP-Luc […] incubated for 48 hrs by microscopy based luciferase reporter gene assay relative to control; format: functional, organism-based; conditions: NF54, 48 h; procedure, shortened: as §1
Plasmodium falciparum [5] = experiment: Antiplasmodial activity against […] Plasmodium falciparum NF54 early gametocytes transfected with GFP-Luc […] at 1 uM incubated for 48 hrs by microscopy based luciferase reporter gene assay relative to control; format: functional
Procedure, shortened: (§3)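 NF54-Pfs16-GFP-Luc gametocytes, assays set up day 5 (early, stage II/III) or day 10 (late, stage IV/V). Culture at 2−3% gametocytemia, 1.5% hematocrit, 48 h drug exposure at 37 °C under 90% N₂/5% O₂/5% CO₂. Lysates mixed with luciferin; bioluminescence read with 10 s integration. Dual-point: one biological repeat in technical triplicate. Methylene blue (5 μM) reference.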

Plasmodium falciparum [6] = experiment: Antiplasmodial activity against […] Plasmodium falciparum NF54 late gametocytes transfected with GFP-Luc […] at 1 uM incubated for 48 hrs by microscopy based luciferase reporter gene assay relative to control; format: functional; procedure, shortened: as §3
[7] = Selectivity index, ratio of IC50 for Cytotoxicity against CHO cells assessed as inhibition of cell viability by MTT assay to IC50 for antimalarial activity against asexual blood stage Plasmodium falciparum NF54 assessed as reduction in parasitemia incubated up to 72 hrs by [3H]hypoxanthine incorporation assay; format: toxicity, cell-based; conditions: hamster, read-out: Selectivity Index
Procedure, shortened: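 Selectivity index is IC₅₀(CHO)/IC₅₀(NF54). […] IC₅₀ came from nonlinear dose-response fitting. Parasite IC₅₀ came from the [³H]-hypoxanthine assay.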

Plasmodium falciparum [8] = experiment: Antimalarial activity against asexual blood stage multi drug-resistant Plasmodium falciparum K1 infected in erythrocytes assessed as reduction in parasitemia incubated up to 72 hrs by [3H]hypoxanthine incorporation assay; format: functional, organism-based; procedure, shortened: as §2
[9] = Resistance index, ratio of IC50 for antimalarial activity against asexual blood stage multi drug-resistant Plasmodium falciparum K1 to IC50 for antimalarial activity against asexual blood stage drug-sensitive Plasmodium falciparum NF54; format: functional
Procedure, shortened: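 Resistance index is IC₅₀(K1)/IC₅₀(NF54). Both IC₅₀s came from the [³H]-hypoxanthine incorporation assay, as means of ≥2 independent experiments.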

CHO = experiment: Cytotoxicity against CHO cells assessed as inhibition of cell viability by MTT assay; format: cell-based; conditions: Cricetulus griseus
[10] = Metabolic stability in mouse liver microsomes assessed as compound remaining at 1 uM incubated for 30 mins by LC-MS/MS analysis; format: ADME, Microsome; conditions: read-out: Stabilty
Procedure, shortened: (§4)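 Single-point design: 1 μM compound with 0.4 mg/mL liver microsomes in 0.1 M phosphate buffer pH 7.4 for 30 min. Quenched with ice-cold acetonitrile containing carbamazepine internal standard, centrifuged, analyzed by LC−MS/MS. Percent remaining from internal-standard-corrected peak areas at 30 min versus 0 min. Propranolol, midazolam and MMV390048 as controls.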

[11] = Metabolic stability in human liver microsomes assessed as compound remaining at 1 uM incubated for 30 mins by LC-MS/MS analysis; format: ADME, Microsome; conditions: read-out: Stabilty; procedure, shortened: as §4
Plasmodium falciparum [12] = experiment: Antiplasmodial activity against […] Plasmodium falciparum NF54 early gametocytes transfected with GFP-Luc […] at 5 uM incubated for 48 hrs by microscopy based luciferase reporter gene assay relative to control; format: functional; procedure, shortened: as §3
[13] = Metabolic stability in rat liver microsomes assessed as compound remaining at 1 uM incubated for 30 mins by LC-MS/MS analysis; format: ADME, Microsome; conditions: read-out: Stabilty; procedure, shortened: as §4
Plasmodium falciparum [14] = experiment: Antiplasmodial activity against […] Plasmodium falciparum NF54 late gametocytes transfected with GFP-Luc […] at 5 uM incubated for 48 hrs by microscopy based luciferase reporter gene assay relative to control; format: functional; procedure, shortened: as §3
Plasmodium berghei = experiment: Antimalarial activity against GFP-transfected Plasmodium berghei ANKA infected in NMRI mouse model assessed as reduction in parasitemia at 50 mg/kg, po dosed 4 times relative to control; format: functional; design: scale not given: the % may be the effect or the level left
Procedure, shortened: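 Mice (n = 3) infected with GFP-transfected P. berghei ANKA. Compound in 70% Tween-80/30% ethanol, diluted 10-fold in water, given orally at 4, 24, 48 and 72 h post-infection. Blood taken day 4 (96 h); parasitemia by flow cytometry, detection limit 0.1%. Activity = difference in mean % parasitemia between control and treated, as % of control.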

| Structure (SMILES) | solubility kinetic at 24 h [1] [µM] | pIC50 (Plasmodium falciparum [2]) | pIC50 (Plasmodium falciparum [3]) | pIC50 (Plasmodium falciparum [4]) | inhibition at 1 µM (Plasmodium falciparum [5]) [%] | inhibition at 1 µM (Plasmodium falciparum [6]) [%] | selectivity ratio at 72 h [7] | pIC50 (Plasmodium falciparum [8]) | Ratio IC50 [9] | pIC50 (CHO) | remaining at 0.5 h, 1 µM [10] [%] | remaining at 0.5 h, 1 µM [11] [%] | inhibition at 5 µM (Plasmodium falciparum [12]) [%] | remaining at 0.5 h, 1 µM [13] [%] | inhibition at 5 µM (Plasmodium falciparum [14]) [%] | Activity (Plasmodium berghei) [%] |
| --- | --- | --- | --- | --- | --- | --- | --- | --- | --- | --- | --- | --- | --- | --- | --- | --- |
| CCNCc1cc(C)cc(Nc2nc3cc(F)c(F)cc3n2Cc2ccc(C(F)(F)F)cc2)c1O | 16 (≈ 7.85 µg/mL) | 6.68 | 6.59 | 5.63 | 86 | 0 | 7.84 | 6.89 | 0.5 | 5.69 | 93 | 99 | 94 | 77 | 24 |  |
| CCN(CC)Cc1cccc(Nc2nc3ccccc3n2Cc2ccc(C(F)(F)F)cc2)c1O |  | 5.84 | 6.36 |  | 71 | 35 | > 113 | 6.89 | 0.3 | < 4.30 |  |  | 93 |  | 56 |  |
| Cc1cc(CNC(C)(C)C)c(O)c(Nc2nc3ccccc3n2Cc2ccc(C(F)(F)F)cc2)c1 | 50 (≈ 24.1 µg/mL) | 6.04 | 6.40 |  | 45 | 0 | 75.1 | 6.64 | 0.58 | 4.52 | 62 | 99 | 96 | 41 | 62 | <40 |
| CCN(CC)Cc1cc(Cl)cc(Nc2nc3ccccc3n2Cc2ccc(C(F)(F)F)cc2)c1O |  | 7.25 | 6.82 | 5.72 | 69 | 2 | > 333 | 7.30 | 0.33 | < 4.30 |  |  | 89 |  | 10 |  |
| CCN(CC)Cc1cc(F)cc(Nc2nc3ccccc3n2Cc2ccc(C(F)(F)F)cc2)c1O |  | 7.01 | 6.77 | < 5.30 | 74 | 0 | > 294 | 6.72 | 1.12 | < 4.30 |  |  | 90 |  | 10 |  |
| CCN(CC)Cc1cccc(Nc2nc3ccccc3n2Cc2ccc(F)cc2)c1O |  | 5.65 | 6.44 |  | 65 | 36 | > 136 | 6.74 | 0.5 | < 4.30 |  |  | 91 |  | 58 |  |
| CCN(CC)Cc1cc(C)cc(Nc2nc3ccccc3n2Cc2ccc(C(F)(F)F)cc2)c1O | < 5 | 6.96 | 6.72 |  | 91 | 41 | 154 | 7.22 | 0.32 | 4.53 | < 7 | 36 | 97 | < 7 | 62 |  |
| CCN(CC)Cc1cc(C)cc(Nc2nc3ccccc3n2Cc2ccc(F)cc2)c1O |  | 6.06 | 6.26 |  | 81 | 41 | 34 | 6.68 | 0.38 | 4.73 |  |  | 97 |  | 58 |  |
| CCN(CC)Cc1c(Cl)ccc(Nc2nc3ccccc3n2Cc2ccc(C(F)(F)F)cc2)c1O |  | 5.51 | 5.74 |  | 7 | 5 | > 27 | 6.42 | 0.21 | < 4.30 |  |  | 59 |  | 1 |  |
| CC(C)(C)NCc1cc(Cl)cc(Nc2nc3cc(F)c(F)cc3n2Cc2ccc(C(F)(F)F)cc2)c1O | < 5 | 6.16 | 6.72 |  | 14 | 31 | > 263 | 7.05 | 0.47 | < 4.30 | 94 | 89 | 70 | 94 | 1 | <40 |
| Cc1cc(CNC(C)(C)C)c(O)c(Nc2nc3cc(F)c(F)cc3n2Cc2ccc(C(F)(F)F)cc2)c1 | < 5 | 6.28 | 6.60 |  | 60 | 0 | 40.2 | 6.82 | 0.6 | 5.00 | > 99 | 90 | 96 | 89 | 73 |  |
| CCNCc1cc(C)cc(Nc2nc3ccccc3n2Cc2ccc(C(F)(F)F)cc2)c1O | 35 (≈ 15.9 µg/mL) | 6.00 | 6.11 |  | 30 | 0 | 24.1 | 6.52 | 0.39 | 4.73 | 52 | 98 | 95 | 51 | 14 |  |
| CC(C)(C)NCc1cc(Cl)cc(Nc2nc3ccccc3n2Cc2ccc(C(F)(F)F)cc2)c1O | < 5 | 6.23 | 6.55 |  | 44 | 0 | 130 | 7.22 | 0.21 | 4.44 | 36 | 81 | 92 | 9 | 0 |  |
| CCN(CC)Cc1ccc(C)c(Nc2nc3ccccc3n2Cc2ccc(C(F)(F)F)cc2)c1O |  |  | 5.54 |  | 18 | 29 | 11.8 | 6.03 | 0.33 | 4.47 |  |  | 90 |  | 43 |  |
